Assay results: ChEMBL document CHEMBL1155456, “Thiadiazole carbamates: potent inhibitors of lysosomal acid lipase and potential Niemann-Pick type C disease therapeutics” (J Med Chem, 2010)
The source made the active and inactive calls.

Assays:
[1] = molecular target: T1, Lysosomal acid lipase/cholesteryl ester hydrolase (Homo sapiens) (UniProt P38571); assay: Inhibition of human LAL at 10 uM after 30 mins by fluorescence assay
T1 sequence (whole entry): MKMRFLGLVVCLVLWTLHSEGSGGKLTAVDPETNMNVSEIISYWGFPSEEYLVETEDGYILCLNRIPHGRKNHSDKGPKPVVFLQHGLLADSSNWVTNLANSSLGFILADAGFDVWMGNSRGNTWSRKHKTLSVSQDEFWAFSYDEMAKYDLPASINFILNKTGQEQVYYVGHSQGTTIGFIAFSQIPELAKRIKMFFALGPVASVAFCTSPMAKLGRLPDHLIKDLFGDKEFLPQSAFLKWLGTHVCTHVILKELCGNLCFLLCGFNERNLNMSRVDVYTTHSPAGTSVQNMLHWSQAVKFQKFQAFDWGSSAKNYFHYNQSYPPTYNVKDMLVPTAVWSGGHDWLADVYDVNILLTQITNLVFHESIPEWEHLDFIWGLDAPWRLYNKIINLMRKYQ

[2] = Cytotoxicity against human GM05659 cells at 10 uM; assay type: cell-based
[3] = Cytotoxicity against human GM03123 cells at 10 uM; assay type: cell-based
[4] = molecular target: T1, Lysosomal acid lipase/cholesteryl ester hydrolase (Homo sapiens); assay: Inhibition of human LAL at 833 nM by fluorescence assay; settings: TDE = time-dependent effect
Summary of the method: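 Purified human LAL pre-incubated with compound at 833 nM for varying times at 37 °C (500 nM final in assay). Reaction started with 125 μM (final) 4-methylumbelliferyl oleate, followed 30 min at 37 °C. Normalized to DMSO control; mean ± SEM of 2 experiments, 12 wells per condition.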

[5] = molecular target: T2, Lysosomal acid lipase/cholesteryl ester hydrolase (Homo sapiens, UniProt P38571); assay: Inhibition of human LAL after 30 mins by fluorescence assay
T2 sequence (P38571 whole entry): T1 sequence (whole entry)
Summary of the method: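 Purified recombinant human LAL (1 mU/ml final) with threefold serial compound dilutions in 200 mM sodium acetate pH 5.5, 0.02% Tween-20, 30 min at 37 °C. 125 μM (final) 4-methylumbelliferyl oleate in Triton X-100 added; fluorescence (ex 355/em 450) read after 1 h at 37 °C. IC50 from rectangular-hyperbola fit of normalized activity; mean ± SEM of 3 independent experiments.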

[6] = molecular target: T1, Lysosomal acid lipase/cholesteryl ester hydrolase (Homo sapiens); assay: Inhibition of human LAL assessed as enzyme decarbamoylation rate constant at 10 uM after 30 mins by fluorescence assay
Summary of the method: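 Purified human LAL carbamoylated with 10 μM compound for 30 min, then diluted 250× to 40 nM with 125 μM 4-methylumbelliferyl oleate. Run at 37 °C, pH 5.5 acetate buffer with Tween and Triton X-100; fluorescence read every 10 min for 2 h. k3 from linear regression of ln(fraction inhibited) vs time; mean ± SEM of 4 experiments.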

[7] = molecular target: T1, Lysosomal acid lipase/cholesteryl ester hydrolase (Homo sapiens); assay: Inhibition of LAL in human GM05659 cell lysate assessed as reduction in lysosomal storage organelle cholesterol level at 0.1 to 10 uM after 4 days by bicinchoninic acid assay
Summary of the method: (§1)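 Human fibroblasts in MEM with 10% FBS, exposed to compound 3–4 days (withdrawal variant: 3 days treatment, then 1 day compound-free). Cells PBS-washed, rinsed in 150 mM sodium acetate pH 5.5, lysed in 1% Triton X-100 for 30 min at 37 °C. 1 mM (final) 4-methylumbelliferyl oleate added; fluorescence activity normalized to protein by bicinchoninic acid assay.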

[8] = molecular target: T1, Lysosomal acid lipase/cholesteryl ester hydrolase (Homo sapiens); assay: Inhibition of LAL in human GM05659 cell lysate assessed as reduction in lysosomal storage organelle cholesterol level at 0.1 to 10 uM treated for 3 days measured after 1 day of compound withdrawal by bicinchoninic acid assay; summary of the method: as §1
[9] = molecular target: T1, Lysosomal acid lipase/cholesteryl ester hydrolase (Homo sapiens); assay: Inhibition of LAL in intact human GM05659 cells assessed as increase in neutral lipid accumulation in lysosomal storage organelle at 10 uM after 3 days by lipidTox green staining-based fluorescence microscopy; assay type: cell-based
Summary of the method: (§2)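 Fibroblasts in MEM with 10% FBS treated 3 days, stained with filipin or LipidTOX green, imaged by automated fluorescence microscopy. After background correction, integrated thresholded fluorescence within lysosomal storage organelles was normalized to total cell area defined by low-threshold filipin signal.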

[10] = molecular target: T1, Lysosomal acid lipase/cholesteryl ester hydrolase (Homo sapiens); assay: Inhibition of LAL in intact human GM03123 cells assessed as reduction in lysosomal storage organelle cholesterol level at 10 uM after 3 days by filipin LSO assay; assay type: cell-based; summary of the method: as §2
[11] = molecular target: T1, Lysosomal acid lipase/cholesteryl ester hydrolase (Homo sapiens); assay: Competitive inhibition of human LAL preincubated for 30 mins by Lineweaver-Burke plot analysis
Summary of the method: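 Purified recombinant human LAL pre-incubated with inhibitor 30 min at 37 °C; reaction started with 4-methylumbelliferyl oleate at various concentrations, monitored 45 min. Concentrations are final. Lineweaver-Burk plots fitted by linear regression; two independent experiments, 6–8 wells per treated condition.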

SMILES | inhibition [1] | Activity [2] | Activity [3] | other results
COC(=O)C(C)(C)c1nsnc1N1CCOCC1 | inactive | Non-toxic | Non-toxic | –
O=C(Cc1nsnc1N1CCCCC1)N1CCOCC1 | inactive | Non-toxic | Non-toxic | –
COC(N)=O | inactive | – | – | –
CC(C)(C)OC(=O)Cc1nsnc1N1CCCCC1 | – | Non-toxic | Non-toxic | –
O=C(Oc1nsnc1N1CCCC1)N1CCOCC1 | – | Non-toxic | Non-toxic | inhibition [4]: tde; IC50 [5]: 473 nM; Activity [6]: 0.0037 min⁻¹; inhibition [7]: Active
CC(C)(C)C(=O)Cc1nsnc1N1CCOCC1 | inactive | Non-toxic | Non-toxic | –
O=C(Oc1nsnc1N1CCCCCC1)N1CCCCC1 | – | Non-toxic | Non-toxic | inhibition [4]: tde; IC50 [5]: 300 nM; Activity [6]: 0.0013 min⁻¹; inhibition [8]: Active; inhibition [7]: Active
CN1CCC(OC(=O)Nc2ccc(F)cc2)CC1 | inactive | – | – | –
COC(=O)C(C)c1nsnc1N1CCOCC1 (racemic) | Active | Non-toxic | Non-toxic | –
O=C(Oc1nsnc1N1CCCC1)N1CCCCC1 | – | Non-toxic | Non-toxic | IC50 [5]: 496 nM; Activity [6]: 0.0007 min⁻¹; inhibition [8]: Active; inhibition [7]: Active
O=C(Oc1nsnc1N1CCCCC1)N1CCCCC1 | – | Non-toxic | Non-toxic | inhibition [4]: tde; IC50 [5]: 152 nM; inhibition [9]: Active; Activity [6]: 0.001 min⁻¹; inhibition [8]: Active; inhibition [10]: Active; inhibition [7]: Active
O=C(Oc1nsnc1N1CCCCC1)N1CCOCC1 | – | Non-toxic | Non-toxic | inhibition [4]: tde; IC50 [5]: 68 nM; inhibition [11]: Active; Activity [6]: 0.003 min⁻¹; inhibition [7]: Active
O=C(Oc1nsnc1N1CCOCC1)N1CCOCC1 | – | Non-toxic | Non-toxic | inhibition [4]: tde; IC50 [5]: 492 nM; inhibition [9]: inactive; Activity [6]: 0.0043 min⁻¹; inhibition [10]: inactive; inhibition [7]: Active
O=C(Cc1nsnc1N1CCOCC1)c1ccccc1 | inactive | Non-toxic | Non-toxic | –
COC(=O)C(CCc1ccccc1)c1nsnc1N1CCOCC1 (racemic) | inactive | Non-toxic | Non-toxic | –
NCCCCCCNC(=O)OCc1ccccc1 | inactive | – | – | –
O=C(Oc1nsnc1N1CCOCC1)N1CCCCC1 | – | Non-toxic | Non-toxic | inhibition [4]: tde; IC50 [5]: 424 nM; Activity [6]: 0.0016 min⁻¹; inhibition [7]: Active
CNC(=O)Oc1ccc2c(c1)[C@]1(C)CCN(C)[C@@H]1N2C | inactive | – | – | –
Oc1nsnc1N1CCCCCC1 | inactive | Non-toxic | Non-toxic | –
Oc1nsnc1N1CCOCC1 | inactive | Non-toxic | Non-toxic | –
O=C(Cc1nsnc1N1CCOCC1)N1CCOCC1 | inactive | Non-toxic | Non-toxic | –
Oc1nsnc1N1CCCCC1 | inactive | Non-toxic | Non-toxic | –
CCOC(=O)Cc1nsnc1N1CCOCC1 | inactive | Non-toxic | Non-toxic | –
O=C(Oc1nsnc1N1CCCCCC1)N1CCOCC1 | – | Non-toxic | Non-toxic | inhibition [4]: tde; IC50 [5]: 189 nM; Activity [6]: 0.0042 min⁻¹; inhibition [7]: Active
CC(C)(C)OC(=O)Cc1nsnc1N1CCOCC1 | inactive | Non-toxic | Non-toxic | –
COc1ccccc1OCC(CO)OC(N)=O (stereo not given) | inactive | – | – | –
Oc1nsnc1N1CCCC1 | inactive | Non-toxic | Non-toxic | –
CC(C(=O)c1ccccc1)c1nsnc1N1CCOCC1 (racemic) | inactive | Non-toxic | Non-toxic | –
CN(C)C(=O)Oc1cccc([N+](C)(C)C)c1 | inactive | – | – | –
